Bioassay records: PubChem, Johns Hopkins Ion Channel Center
This is a sample that favours compounds with a hit; in the whole collection about 2.9% have one here.
TRPC6 inhibitor = inhibitors of mouse TRPC6 channel; Q61143; HEK293-TRPC6, membrane potential dye, ACh-evoked depolarization; stronger effect = lower value; B-score at 10 µM; 310,000 tested, 1.1% active;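 active = B-score under library mean minus 3 SD, initial fluorescence not abnormally high, positive integrated signal ratio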;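 also: B-score derived from integrated fluorescence ratio over the kinetic read; more negative B-score means stronger inhibition of depolarization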
Target sequence (Q61143 whole entry, looked up): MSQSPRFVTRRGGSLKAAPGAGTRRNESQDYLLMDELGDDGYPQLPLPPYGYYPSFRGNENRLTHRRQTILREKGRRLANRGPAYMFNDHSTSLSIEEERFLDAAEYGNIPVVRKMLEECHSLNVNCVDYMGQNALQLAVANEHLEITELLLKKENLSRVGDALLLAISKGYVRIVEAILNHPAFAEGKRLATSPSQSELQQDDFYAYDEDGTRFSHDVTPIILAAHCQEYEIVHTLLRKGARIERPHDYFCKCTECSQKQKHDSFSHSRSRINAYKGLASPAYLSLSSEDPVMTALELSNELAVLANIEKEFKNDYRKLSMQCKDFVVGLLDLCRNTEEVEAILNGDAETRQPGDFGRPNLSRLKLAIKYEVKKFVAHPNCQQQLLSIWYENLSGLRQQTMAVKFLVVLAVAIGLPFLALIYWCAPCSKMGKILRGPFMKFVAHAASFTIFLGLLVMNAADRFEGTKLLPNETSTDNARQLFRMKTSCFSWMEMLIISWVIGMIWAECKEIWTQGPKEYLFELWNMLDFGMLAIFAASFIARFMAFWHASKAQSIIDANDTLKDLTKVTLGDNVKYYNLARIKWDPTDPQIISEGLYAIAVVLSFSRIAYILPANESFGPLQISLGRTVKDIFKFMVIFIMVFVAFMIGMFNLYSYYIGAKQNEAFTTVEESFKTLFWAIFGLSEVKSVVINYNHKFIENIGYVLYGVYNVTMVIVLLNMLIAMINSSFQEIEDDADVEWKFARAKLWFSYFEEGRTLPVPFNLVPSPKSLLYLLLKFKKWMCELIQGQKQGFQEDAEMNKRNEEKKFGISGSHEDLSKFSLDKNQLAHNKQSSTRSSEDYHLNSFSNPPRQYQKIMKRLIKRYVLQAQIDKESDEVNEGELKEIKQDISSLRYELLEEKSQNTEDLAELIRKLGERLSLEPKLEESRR
TRPC6 activator = activators of mouse TRPC6 channel; Q61143; HEK293-TRPC6 membrane potential dye fluorescence; stronger effect = higher value; B-score at 10 µM; 310,000 tested, 0.13% active;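 active = B-score of the integrated fluorescence ratio above library mean plus 3 SD, and starting fluorescence ratio within library mean plus 5 SD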;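 also: higher score means more depolarization so channel activation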
Kir21 block = Kir2.1 (mouse) channel inhibition. P35561. HEK293-Kir2.1, FluxOR thallium flux fluorescence; stronger effect = lower value. B-score at 10 µM. 310,000 tested, 0.85% active. AID 1672;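 active = fluorescence ratio B-score at or below minus 3 SD of library scores, with starting-brightness B-score within 2 SD, cut at about -4.2 in these data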;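 also: channel flux triggered by added potassium and thallium sulfate stimulus; B-score of peak minus minimum fluorescence over baseline after thallium stimulus; more negative B-score means stronger Kir2.1 block with less thallium influx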
TRPC4 potent = allosterically enhances the mouse TRPC4 cation channel; HEK293 TRPC4beta/mu-opioid, DAMGO EC20, Fluo-4 Ca2+ flux; stronger effect = higher value; B-score at 10 µM; 310,000 tested, 0.42% active;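 active = B-score of calcium response area above 5 SD of library B-scores, with initial fluorescence ratio within 5 SD of library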;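 also: B-score of integrated fluorescence ratio over time as area under calcium response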
TRPC4 block = blocks the mouse TRPC4 cation channel; HEK293 TRPC4beta/mu-opioid, DAMGO-evoked Fluo4 calcium flux; stronger effect = lower value; B-score at 10 µM; 300,000 tested, 0.39% active;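 active = B-score over 3 SD under the library average, no early fluorescence shift, positive overall ratio signal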
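System: stable TRPC4beta/mu-opioid receptor HEK293 cells; Dosing: single-point compound dosing; Measured by: Fluo4 Ca2+ flux fluorescence; Read-out basis: per-well B score of integrated baseline-normalized Fluo4 ratio.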
TRPC4 agonist = activators of mouse TRPC4 channel; Q9QUQ5; HEK293 TRPC4beta/mu-opioid, Fluo4 calcium fluorescence; stronger effect = higher value; B-score at 10 µM; 310,000 tested, 0.49% active; AID 2237;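 active = B-score above 5 SD of library B-scores, and initial fluorescence ratio not above library mean plus 5 SD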;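 also: positive B-score marks a calcium rise read as TRPC4 activation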
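Assay system: HEK293 stable line with TRPC4beta plus mu-opioid receptor; schedule: 45 min room-temperature Fluo4 loading, 110 s read; technique: kinetic Fluo4 calcium fluorescence; evaluation: integrated baseline-normalised fluorescence ratio, converted to per-well B score; controls: buffer (low) and maximal DAMGO (high)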
TRPC4 sel inh 2 = second check of whether TRPC6 inhibitors also affect mouse TRPC4; inhibition, % at 10 µM; shares compounds with TRPC6 inhibitor; AID 2776; HEK293 TRPC4/MOR, membrane potential dye fluorescence; channel activated by saturating DAMGO dose; 920 tested, 42% active;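 active = compounds whose fluorescence signal differed from control wells by over 3 SD, either direction, in both duplicate plates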
TRPC4 spec = mouse TRPC4 off-target activity of TRPC6 inhibitors; shares compounds with TRPC6 inhibitor; HEK293 TRPC4/mu-opioid, membrane potential fluorescence; activity change, negative = inhibition, % at 10 µM; 920 tested, 61% active;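 active = rise or fall in signal beyond 3 SD of buffer-only wells in both replicate plates, either sign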;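 also: integrated kinetic ratio of fluorescence range over baseline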
HEK293 MPD ctr 2-1 = second counter-screen for TRPC6 inhibitors: parental HEK293 cells | shares compounds with TRPC6 inhibitor | parental HEK293 membrane potential dye fluorescence; maximal acetylcholine challenge after compound addition | signal change vs control, % at 10 µM | 920 tested, 31% active | AID 2779;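 active = membrane potential signal moving either way by over 3 SD of the maximum-effect control, in both duplicate plates, meaning non-specific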
HEK293 MPD ctr-1 = parental HEK293 nonspecific activity of TRPC6 inhibitors | parental HEK293 membrane potential dye fluorescence | shares compounds with TRPC6 inhibitor | membrane potential signal change, % at 10 µM | 920 tested, 60% active;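 active = membrane potential signal shifting up or down by more than 3 SD of buffer-only wells, on both duplicate plates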
HEK293 MPD ctr-2 = parental HEK293 nonspecific activity of TRPC6 modulators | shares compounds with TRPC6 inhibitor | membrane potential dye fluorescence | membrane potential signal change, % at 10 µM | 2,400 tested, 51% active;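 active = membrane potential signal moves up or down beyond 5 SD from buffer-only wells, on both duplicate plates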
HEK293 MPD ctr 2-2 = parental HEK293 nonspecific activity of TRPC6 modulators, second screen; membrane potential dye fluorescence; after compound, maximal acetylcholine stimulation; AID 488926; 2,400 tested, 14% active; shares compounds with TRPC6 inhibitor; inhibition, % at 10 µM;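 active = membrane potential signal drops by more than 5 SD from the mean control signal, in both duplicate plates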;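 also: plate controls were acetylcholine ECmax control wells for no effect and buffer only wells for full effect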
TRPC4 ctr mod = selectivity of TRPC6 modulators against mouse TRPC4; percent change from control (negative = decrease, positive = increase), % at 10 µM; shares compounds with TRPC6 inhibitor; AID 488927; 2,400 tested, 69% active; HEK293 TRPC4/mu-opioid, membrane potential fluorescence;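 active = membrane potential signal moved up or down beyond 5 SD of buffer control wells, in both duplicate plates, actives on both sides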;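 also: plate controls were assay buffer wells for no effect and DAMGO maximal-effect wells for full effect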
TRPC4 ctr inh 2 = second check of whether TRPC6 modulators also affect mouse TRPC4; shares compounds with TRPC6 inhibitor; HEK293 TRPC4/mu-opioid, membrane potential dye fluorescence; stimulated with maximal-effect DAMGO; inhibition, % at 10 µM; 2,400 tested, 55% active; AID 488928;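 active = drop in membrane potential signal beyond 5 SD of the control wells in both duplicate plates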;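 also: TRPC4 counter screen for TRPC6 hits run under conditions tuned for TRPC6 not TRPC4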
TRPC6 block conf = mouse TRPC6 inhibitor confirmation; inhibition, % at 10 µM; HEK293-TRPC6, membrane potential dye, ACh-evoked depolarization; shares compounds with TRPC6 inhibitor; 3,300 tested, 43% active; AID 488960;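 active = fluorescence ratio falls more than 5 SD below the full-stimulation control mean, in both duplicate runs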;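 also: integrated fluorescence ratio of peak minus minimum over baseline after agonist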
TRPC6 act confirm = mouse TRPC6 activator confirmation; HEK293-TRPC6 membrane potential dye fluorescence, FDSS; shares compounds with TRPC6 inhibitor; 2,800 tested, 11% active; activation, % at 10 µM;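 active = ratio signal rise beyond 5 SD above unstimulated control wells' mean, seen in both duplicate runs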;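 also: plate controls were buffer EC0 wells for no effect and acetylcholine ECmax response for full effect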
An asterisk follows results filed as active.

Results for Cc1ccc(CNC(=O)c2cc3c(=O)n4ccccc4nc3n(CC3CCCO3)c2=N)cc1 (stereo unspecified) ?
TRPC6 inhibitor: -6.2*; TRPC6 activator: inactive; Kir21 block: -1.34; TRPC4 potent: 11*; TRPC4 block: inactive; TRPC4 agonist: inactive; HEK293 MPD ctr-2: inactive; HEK293 MPD ctr 2-2: inactive; TRPC4 ctr mod: -35.5%*; TRPC4 ctr inh 2: 52.5%*; TRPC6 block conf: 64.5%*; TRPC6 act confirm: inactive

How did O=C(O)CCCCCN1C(=O)C(O)=C(C(=O)/C=C/c2ccccc2)C1c1cccc([N+](=O)[O-])c1 (stereo unspecified) do in these assays?
TRPC6 inhibitor: inactive; TRPC6 activator: 16.8*; Kir21 block: 0.93; TRPC4 potent: inactive; TRPC4 block: inactive; TRPC4 agonist: inactive; HEK293 MPD ctr-2: inactive; HEK293 MPD ctr 2-2: inactive; TRPC4 ctr mod: 9.5%*; TRPC4 ctr inh 2: inactive; TRPC6 block conf: inactive; TRPC6 act confirm: 39.0%*

What do the screens show for `N=c1c(S(=O)(=O)c2ccccc2)cc2c(=O)n3ccccc3nc2n1CCCN1CCOCC1`?
TRPC6 inhibitor: -5.45*; TRPC6 activator: inactive; Kir21 block: -1.14; TRPC4 potent: inactive; TRPC4 block: inactive; TRPC4 agonist: inactive; HEK293 MPD ctr-2: -142.5%*; HEK293 MPD ctr 2-2: inactive; TRPC4 ctr mod: -41.0%*; TRPC4 ctr inh 2: 51.0%*; TRPC6 block conf: 50.0%*; TRPC6 act confirm: inactive

How did NC(CCC(=O)O)C12CC3CC(CC(C3)C1)C2 (stereo unspecified) do in these assays?
TRPC6 inhibitor: inactive; TRPC6 activator: inactive; Kir21 block: -1.52; TRPC4 potent: inactive; TRPC4 block: inactive; TRPC4 agonist: inactive

What do the screens show for `Cc1ccc(C)c2[nH]c(=O)c(CN(CCN3CCOCC3)Cc3nnnn3CC3CCCO3)cc12` (stereo unspecified)?
TRPC6 inhibitor: inactive; TRPC6 activator: inactive; Kir21 block: -0.64; TRPC4 potent: inactive; TRPC4 block: inactive; TRPC4 agonist: inactive

How did COC(=O)c1[nH]c2ccc(Br)cc2c1NC(=O)CN1CCN(C2CCCCC2)CC1 do in these assays?
TRPC6 inhibitor: -16.8*; TRPC6 activator: inactive; Kir21 block: -4.18; TRPC4 potent: inactive; TRPC4 block: inactive; TRPC4 agonist: inactive; TRPC4 sel inh 2: 29.5%*; TRPC4 spec: -24.1%*; HEK293 MPD ctr 2-1: 20.0%*; HEK293 MPD ctr-1: -268.5%*; TRPC6 block conf: 94.1%*; TRPC6 act confirm: inactive

Results for Cc1ccc(C)c2c(N)c3c(nc12)CCCCC3 (tested in a mixture with another compound) ?
TRPC6 inhibitor: -5.84*; TRPC6 activator: inactive; Kir21 block: -0.26; TRPC4 potent: inactive; TRPC4 block: -7*; TRPC4 agonist: inactive; HEK293 MPD ctr-2: -117.5%*; HEK293 MPD ctr 2-2: inactive; TRPC4 ctr mod: -21.5%*; TRPC4 ctr inh 2: inactive; TRPC6 block conf: inactive; TRPC6 act confirm: inactive

What do the screens show for `Cc1c(CCOC(=O)c2ccccc2)sc[n+]1Cc1ccccc1`?
TRPC6 inhibitor: -9.46*; TRPC6 activator: inactive; Kir21 block: 1.74; TRPC4 potent: inactive; TRPC4 block: inactive; TRPC4 agonist: inactive; TRPC4 sel inh 2: inactive; TRPC4 spec: inactive; HEK293 MPD ctr 2-1: 42.5%*; HEK293 MPD ctr-1: inactive; TRPC6 block conf: 61.3%*; TRPC6 act confirm: inactive

What do the screens show for `CC(C)(C)c1ccc(C(=O)Nc2cccc(-n3cnnn3)c2)cc1`?
TRPC6 inhibitor: inactive; TRPC6 activator: inactive; Kir21 block: -0.15; TRPC4 potent: inactive; TRPC4 block: inactive; TRPC4 agonist: inactive

How did N#Cc1ccc(C2=NC(C(F)(F)F)(C(F)(F)F)c3c(n(Cc4ccco4)c(=O)[nH]c3=O)N2)cc1 do in these assays?
TRPC6 inhibitor: -8.33*; TRPC6 activator: inactive; Kir21 block: 0.47; TRPC4 potent: inactive; TRPC4 block: inactive; TRPC4 agonist: inactive; TRPC4 sel inh 2: inactive; TRPC4 spec: -11.7%*; HEK293 MPD ctr 2-1: inactive; HEK293 MPD ctr-1: -128.0%*; TRPC6 block conf: inactive; TRPC6 act confirm: inactive

Results for CN1CCN(c2ccc([N+](=O)[O-])cc2/C=N/NC(=O)c2ccc(F)cc2)CC1 ?
TRPC6 inhibitor: -6.02*; TRPC6 activator: inactive; Kir21 block: -1.75; TRPC4 potent: inactive; TRPC4 block: inactive; TRPC4 agonist: inactive; HEK293 MPD ctr-2: -174.0%*; HEK293 MPD ctr 2-2: inactive; TRPC4 ctr mod: -34.5%*; TRPC4 ctr inh 2: inactive; TRPC6 block conf: inactive; TRPC6 act confirm: inactive

How did COc1cccc(C(C(=O)NC2CCCC2)N(C(=O)CNC(=O)c2ccco2)c2cccnc2)c1 (stereo unspecified) do in these assays?
TRPC6 inhibitor: inactive; TRPC6 activator: inactive; TRPC4 potent: inactive; TRPC4 block: inactive; TRPC4 agonist: inactive

How did CN(C)c1cc(-c2ccccc2)nc(N)n1 do in these assays?
TRPC6 inhibitor: -6.51*; TRPC6 activator: inactive; Kir21 block: -0.29; TRPC4 potent: inactive; TRPC4 block: inactive; TRPC4 agonist: inactive; HEK293 MPD ctr-2: -72.5%*; HEK293 MPD ctr 2-2: inactive; TRPC4 ctr mod: -14.5%*; TRPC4 ctr inh 2: 51.0%*; TRPC6 block conf: inactive; TRPC6 act confirm: inactive
